pIC50: −log10 of the molar value. Values after ≈ are worked out from the molar mass of the structure shown.
What was measured:
[1] = Partition coefficient, log P of the compound; format: physicochemical; conditions: octanol/water
[2] = Aqueous solubility of the compound; format: physicochemical
Procedure, shortened: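 Solubility measured in water, with each compound tested as amorphous material.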

[3] = target: Cytochrome P450 3A4 (Homo sapiens, UniProt P08684); assay: (§1) Inhibition of recombinant CYP3A4 (unknown origin); format: ADME
[4] = Half life in rat liver microsomes; format: ADME, microsome
[5] = Half life in cynomolgus monkey liver microsomes; format: ADME, Macaca fascicularis, microsome
[6] = target: Cytochrome P450 2C9 (Homo sapiens, UniProt P11712); assay: (§2) Inhibition of CYP2C9 (unknown origin); format: ADME
[7] = Half life in human liver microsomes; format: ADME, microsome
[8] = target: Cytochrome P450 2D6 (Homo sapiens, UniProt P10635); assay: Inhibition of CYP2D6 (unknown origin); format: ADME
[9] = target: hERG (Homo sapiens, UniProt Q12809); assay: Inhibition of human ERG at 10 uM by patch clamp assay relative to control
[10] = Volume of distribution at steady state in iv dosed cynomolgus monkey; format: ADME, organism-based, Macaca fascicularis; conditions: in vivo, read-out: Vdss
[11] = Mean residence time in po dosed cynomolgus monkey; format: ADME, organism-based, Macaca fascicularis; conditions: in vivo
[12] = system: Cynomolgus monkey; assay: Dose normalized AUC in iv dosed cynomolgus monkey; format: ADME, organism-based, Macaca fascicularis; conditions: in vivo
[13] = Oral bioavailability in cynomolgus monkey; format: ADME, organism-based, Macaca fascicularis; conditions: in vivo
[14] = Clearance in iv dosed cynomolgus monkey; format: ADME, organism-based, Macaca fascicularis; conditions: in vivo
[15] = Mean residence time in iv dosed cynomolgus monkey; format: ADME, organism-based, Macaca fascicularis; conditions: in vivo
[16] = target: CYP3A4 (Homo sapiens, UniProt P08684); assay: as §1; format: ADME; conditions: recombinant CYP3A4
[17] = target: CYP2C9 (Homo sapiens, UniProt P11712); assay: as §2; format: ADME
[18] = Oral bioavailability in rat; format: ADME, organism-based; conditions: in vivo
[19] = Clearance in iv dosed rat; format: ADME, organism-based; conditions: in vivo
[20] = Mean residence time in iv dosed rat; format: ADME, organism-based; conditions: in vivo
[21] = target: Voltage-gated inwardly rectifying potassium channel KCNH2 (Homo sapiens, UniProt Q12809); assay: Inhibition of human ERG
[22] = aqueous medium, read-out: solubility

Cytochrome P450 2D6, sequence (P10635 whole entry): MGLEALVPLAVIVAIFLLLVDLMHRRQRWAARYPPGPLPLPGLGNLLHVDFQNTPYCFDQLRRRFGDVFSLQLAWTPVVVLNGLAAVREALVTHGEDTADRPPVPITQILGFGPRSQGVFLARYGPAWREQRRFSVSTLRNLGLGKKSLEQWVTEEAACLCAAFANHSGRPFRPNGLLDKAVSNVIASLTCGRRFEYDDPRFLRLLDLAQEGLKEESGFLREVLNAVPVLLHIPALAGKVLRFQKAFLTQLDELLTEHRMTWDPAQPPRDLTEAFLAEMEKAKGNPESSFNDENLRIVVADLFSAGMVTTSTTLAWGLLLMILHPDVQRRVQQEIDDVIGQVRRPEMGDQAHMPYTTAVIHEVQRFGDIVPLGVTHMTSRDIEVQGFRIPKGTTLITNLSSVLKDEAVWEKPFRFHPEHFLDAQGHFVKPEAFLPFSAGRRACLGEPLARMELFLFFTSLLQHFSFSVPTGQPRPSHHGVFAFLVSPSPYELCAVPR
Cytochrome P450 3A4, sequence (P08684 whole entry): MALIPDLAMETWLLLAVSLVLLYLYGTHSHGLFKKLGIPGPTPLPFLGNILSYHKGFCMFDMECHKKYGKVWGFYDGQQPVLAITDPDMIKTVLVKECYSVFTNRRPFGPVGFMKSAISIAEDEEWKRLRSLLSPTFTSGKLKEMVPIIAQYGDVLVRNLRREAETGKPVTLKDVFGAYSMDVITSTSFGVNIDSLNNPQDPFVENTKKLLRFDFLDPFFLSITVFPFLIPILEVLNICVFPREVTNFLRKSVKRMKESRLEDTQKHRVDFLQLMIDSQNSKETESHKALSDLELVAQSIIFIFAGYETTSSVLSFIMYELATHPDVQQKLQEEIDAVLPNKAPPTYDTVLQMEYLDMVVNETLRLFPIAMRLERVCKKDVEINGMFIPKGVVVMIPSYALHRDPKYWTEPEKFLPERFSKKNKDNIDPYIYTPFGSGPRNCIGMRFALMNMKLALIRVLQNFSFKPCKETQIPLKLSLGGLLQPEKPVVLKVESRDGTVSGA
CYP3A4, sequence (P08684 whole entry): as above
Cytochrome P450 2C9, sequence (P11712 whole entry): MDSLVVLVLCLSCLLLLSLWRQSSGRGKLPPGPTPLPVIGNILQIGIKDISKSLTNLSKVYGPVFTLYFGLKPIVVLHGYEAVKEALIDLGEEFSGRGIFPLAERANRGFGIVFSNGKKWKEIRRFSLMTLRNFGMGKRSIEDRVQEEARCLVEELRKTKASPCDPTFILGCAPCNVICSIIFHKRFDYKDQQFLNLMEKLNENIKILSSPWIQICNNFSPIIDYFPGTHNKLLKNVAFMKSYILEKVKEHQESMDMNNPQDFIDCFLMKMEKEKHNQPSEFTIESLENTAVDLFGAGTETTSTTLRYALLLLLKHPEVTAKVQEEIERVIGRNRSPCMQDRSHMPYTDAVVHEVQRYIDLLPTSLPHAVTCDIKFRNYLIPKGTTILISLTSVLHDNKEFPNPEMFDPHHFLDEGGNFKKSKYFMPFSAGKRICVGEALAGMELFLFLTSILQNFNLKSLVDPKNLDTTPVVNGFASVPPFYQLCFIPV
CYP2C9, sequence (P11712 whole entry): as above
hERG, sequence (Q12809 whole entry): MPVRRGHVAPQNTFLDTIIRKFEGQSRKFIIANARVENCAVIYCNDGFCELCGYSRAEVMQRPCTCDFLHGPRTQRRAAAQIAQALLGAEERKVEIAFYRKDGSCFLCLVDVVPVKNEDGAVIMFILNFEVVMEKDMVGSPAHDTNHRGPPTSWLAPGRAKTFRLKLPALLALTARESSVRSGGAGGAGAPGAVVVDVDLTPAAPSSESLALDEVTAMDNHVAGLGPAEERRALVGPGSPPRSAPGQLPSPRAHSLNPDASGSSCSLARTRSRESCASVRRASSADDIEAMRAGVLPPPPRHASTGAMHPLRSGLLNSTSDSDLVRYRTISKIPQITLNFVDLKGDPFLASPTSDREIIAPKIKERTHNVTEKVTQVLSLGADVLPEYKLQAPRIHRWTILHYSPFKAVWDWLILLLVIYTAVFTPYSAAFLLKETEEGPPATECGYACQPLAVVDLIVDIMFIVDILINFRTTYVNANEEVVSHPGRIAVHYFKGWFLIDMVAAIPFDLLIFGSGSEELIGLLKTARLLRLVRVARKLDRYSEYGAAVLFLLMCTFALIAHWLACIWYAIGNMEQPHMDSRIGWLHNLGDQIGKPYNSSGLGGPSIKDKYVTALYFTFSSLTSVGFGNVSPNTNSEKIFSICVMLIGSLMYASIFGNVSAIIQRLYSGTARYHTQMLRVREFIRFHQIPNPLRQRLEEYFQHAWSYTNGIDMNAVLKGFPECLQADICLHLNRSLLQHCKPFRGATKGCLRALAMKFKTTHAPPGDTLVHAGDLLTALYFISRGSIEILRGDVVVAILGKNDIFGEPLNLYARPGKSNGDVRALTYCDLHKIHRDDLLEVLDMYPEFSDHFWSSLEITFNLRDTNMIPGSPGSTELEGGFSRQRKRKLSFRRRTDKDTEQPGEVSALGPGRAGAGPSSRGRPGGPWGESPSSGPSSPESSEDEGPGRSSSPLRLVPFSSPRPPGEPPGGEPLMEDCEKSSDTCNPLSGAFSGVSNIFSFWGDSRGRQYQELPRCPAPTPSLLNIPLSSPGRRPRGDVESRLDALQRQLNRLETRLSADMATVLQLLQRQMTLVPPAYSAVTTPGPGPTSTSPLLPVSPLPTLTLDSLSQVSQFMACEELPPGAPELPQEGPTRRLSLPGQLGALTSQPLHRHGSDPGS
Voltage-gated inwardly rectifying potassium channel KCNH2, sequence (Q12809 whole entry): as above

Compound | pIC50 [3] | half-life [4] | half-life [5] | half-life [7] | pIC50 [8] | other results
C[C@@H](c1ccc(-c2ccc(F)cc2F)cc1)N1CC[C@](CCO)(c2ccc(F)cc2)OC1=O | – | – | – | – | – | logP [1]: 4.2; solubility ([2]; buffer, BLD = below limit of detection): Bld
C[C@@H](c1ccc(Br)cc1)N1CC[C@](CC(C)(C)O)(c2ccc(F)cc2)OC1=O | 5.46 | 53 min | – | – | – | –
C[C@@H](c1ccc(-c2ccc3ncnn3c2)cc1)N1CC[C@](CC(C)(C)O)(c2ccccc2)OC1=O | 5.00 | > 90 min | > 45 min | > 90 min | < 4.30 | pIC50 [6]: < 4.30
C[C@@H](c1ccc(-c2ccc(=O)n(C)c2)cc1)N1CC[C@](CCCO)(c2ccccc2)OC1=O | 4.98 | – | – | – | – | –
Cc1cnc(-c2ccc([C@H](C)N3CC[C@](CC(C)(C)O)(c4ccccc4)OC3=O)cc2)cn1 | < 4.30 | 16 min | 38 min | > 90 min | < 4.30 | pIC50 [6]: 4.48
COc1ccc(-c2ccc([C@H](C)N3CC[C@](CC(C)(C)O)(c4ccccc4)OC3=O)cc2)cn1 | – | – | – | – | < 4.30 | –
C[C@@H](c1ccc(-c2cccnc2)cc1)N1CC[C@](CCCO)(c2ccccc2)OC1=O | 5.68 | – | – | – | – | –
C[C@@H](c1ccc(Br)cc1)N1CC[C@](CC(C)(C)C#N)(c2ccc(F)cc2)OC1=O | – | 20.3 min | – | – | – | –
Cc1ccc(-c2ccc([C@H](C)N3CC[C@](CC(C)(C)O)(c4ccccc4)OC3=O)cc2)nn1 | – | > 45 min | > 45 min | > 90 min | < 4.30 | inhibition at 10 µM [9]: < 10%; pIC50 [16]: < 4.30; Vd [10]: 1.5 L/kg; MRT [11]: 318 min; pIC50 [17]: < 4.30; AUC/dose [12]: 3330 nM·h; bioavailability [13]: 70%; clearance [14]: 5.2 mL/min/kg; MRT [15]: 288 min
Cc1cc(-c2ccc([C@H](C)N3CC[C@](CCCO)(c4ccccc4)OC3=O)cc2)cc(C)n1 | < 4.52 | 13 min | – | – | – | –
C[C@@H](c1ccc(-c2cncc(F)c2)cc1)N1CC[C@](CCCO)(c2ccccc2)OC1=O | 4.96 | – | – | – | – | –
Cc1ccc([C@H](C)N2CC[C@](CCC(N)=O)(c3ccc(F)cc3)OC2=O)cc1 | – | 7.1 min | – | – | – | –
C[C@@H](c1ccc(OC(F)F)cc1)N1CC[C@](CCC(N)=O)(c2ccccc2)OC1=O | < 4.52 | 50.6 min | – | > 90 min | – | solubility [2, 22]: 1500 µg/mL (≈ 3580 µM); bioavailability [18]: 51%; clearance [19]: 91 mL/min/kg; MRT [20]: 33 min
C[C@@H](c1ccc(OC(F)F)cc1)N1CC[C@](CC(C)(C)O)(c2ccc(F)cc2)OC1=O | 5.18 | > 60 min | – | – | – | –
C[C@@H](c1ccc(-c2ccc(C#N)cn2)cc1)N1CC[C@](CC(C)(C)O)(c2ccccc2)OC1=O | – | > 90 min | > 90 min | > 90 min | < 4.30 | –
COc1ccc([C@H](C)N2CC[C@](CCC(N)=O)(c3ccc(F)cc3)OC2=O)cc1 | – | 9 min | – | – | – | –
C[C@@H](c1ccc(OC(F)F)cc1)N1CC[C@](CCC(N)=O)(c2ccc(F)cc2)OC1=O | 4.57 | > 60 min | – | > 90 min | – | solubility [2, 22]: 460 µg/mL (≈ 1050 µM); pIC50 [21]: 5.28; bioavailability [18]: 77%; clearance [19]: 67 mL/min/kg; MRT [20]: 50.4 min
C[C@@H](c1ccc(-c2ccncc2)cc1)N1CC[C@](CCCO)(c2ccccc2)OC1=O | 5.74 | – | – | – | – | –
C[C@@H](c1ccc(Br)cc1)N1CC[C@](CCO)(c2ccc(F)cc2)OC1=O | < 4.52 | 25 min | – | – | – | –
C[C@@H](c1ccc(OC(F)F)cc1)N1CC[C@](CC(C)(C)O)(c2ccccc2)OC1=O | 5.00 | > 60 min | – | > 90 min | – | solubility [2, 22]: 260 µg/mL (≈ 620 µM); bioavailability [18]: 57%; clearance [19]: 23 mL/min/kg; MRT [20]: 50.4 min
Cc1ncc(-c2ccc([C@H](C)N3CC[C@](CC(C)(C)O)(c4ccccc4)OC3=O)cc2)cn1 | – | > 90 min | > 90 min | > 90 min | < 4.30 | inhibition at 10 µM [9]: 12%; pIC50 [16]: < 4.30; Vd [10]: 1.7 L/kg; MRT [11]: 288 min; pIC50 [17]: < 4.30; AUC/dose [12]: 2070 nM·h; bioavailability [13]: 96%; clearance [14]: 8.1 mL/min/kg; MRT [15]: 210 min

Further lines, with some results ahead:

pIC50 [3] | half-life [4] | half-life [5] | half-life [7] | pIC50 [8] | Compound | other results
– | > 90 min | > 90 min | > 90 min | < 4.30 | C[C@@H](c1ccc(-c2ccc(=O)n(C)c2)cc1)N1CC[C@](CC(C)(C)O)(c2ccccc2)OC1=O | inhibition at 10 µM [9]: < 10%; Vd [10]: 1.7 L/kg; MRT [11]: 288 min; AUC/dose [12]: 1770 nM·h; bioavailability [13]: 39%; clearance [14]: 11 mL/min/kg; MRT [15]: 162 min
4.64 | – | – | – | – | C[C@@H](c1ccc(-c2ccccn2)cc1)N1CC[C@](CCCO)(c2ccccc2)OC1=O | –
< 4.30 | > 90 min | > 45 min | > 90 min | < 4.30 | C[C@@H](c1ccc(-c2ccc(=O)n(C)n2)cc1)N1CC[C@](CC(C)(C)O)(c2ccccc2)OC1=O | inhibition at 10 µM [9]: 50%; pIC50 [6]: < 4.30
< 4.52 | – | – | – | – | COc1ccc(-c2ccc([C@H](C)N3CC[C@](CCCO)(c4ccccc4)OC3=O)cc2)cn1 | –
– | > 45 min | 38 min | > 45 min | < 4.30 | Cc1cc(-c2ccc([C@H](C)N3CC[C@](CC(C)(C)O)(c4ccccc4)OC3=O)cc2)cc(C)n1 | pIC50 [16]: < 4.30
– | > 60 min | – | – | – | C[C@@H](c1ccc(OC(F)(F)F)cc1)N1CC[C@](CCC(N)=O)(c2ccc(F)cc2)OC1=O | –
– | > 45 min | > 45 min | > 90 min | < 4.30 | C[C@@H](c1ccc(-c2ccc(C(N)=O)cn2)cc1)N1CC[C@](CC(C)(C)O)(c2ccccc2)OC1=O | pIC50 [16]: < 4.30; pIC50 [17]: < 4.30; bioavailability [18]: 15%
– | 11.4 min | – | – | – | C[C@@H](c1ccc(Br)cc1)N1CC[C@](CCCNS(C)(=O)=O)(c2ccc(F)cc2)OC1=O | –
– | > 45 min | > 45 min | > 45 min | < 4.30 | C[C@@H](c1ccc(-c2ccc(F)cn2)cc1)N1CC[C@](CC(C)(C)O)(c2ccccc2)OC1=O | –
< 4.52 | 36.1 min | – | > 90 min | – | C[C@@H](c1ccc(Br)cc1)N1CC[C@](CCC(N)=O)(c2ccc(F)cc2)OC1=O | solubility [2, 22]: 300 µg/mL (≈ 668 µM); pIC50 [21]: 5.20; bioavailability [18]: 42%; clearance [19]: 49 mL/min/kg; MRT [20]: 72 min
